CRFR2-BP antag = antagonists of CRF-BP/CRF-R2 complex, primary screen, cell-based, HEK293, calcium dye fluorescence, uHTS. CRF-induced calcium fluorescence. inhibition, % at 11.8 µM. 0.59% of 350,000 active;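 active means inhibition of the ligand-induced calcium signal above about 50% at the single tested concentration, limit read from the data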
CRFBP-R2 agonist = agonists of CRF-BP/CRF-R2 complex, primary screen, cell-based, HEK293, calcium dye fluorescence, uHTS. 0.46% of 350,000 active. CRF-binding protein / CRF receptor 2 complex (human). activation, % at 13.2 µM. calcium dye fluorescence (FLIPR); percent of saturating CRF peptide response;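 active means activation of at least 50%, plus an integration ratio under a set limit after plate pattern correction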
proKLK7 act = proKLK7 zymogen activators, primary screen, biochemical, fluorescence intensity | Kallikrein-7 (Homo sapiens), P49862 | purified proKLK7, EDANS-DABCYL substrate fluorescence; 100% is mature enzyme control, 0% vehicle | activation, % at 7 µM | 0.9% of 370,000 active;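 active means activation above the mean of all tested compounds plus 3 SD, computed per campaign excluding outliers beyond control limits, cut at about 13% in these data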
Tn7 DDE FP = inhibitors of Tn7 peptide binding to fibrin DD(E), primary screen, biochemical, fluorescence polarization, human fibrin, Tn7 probe. Fibrinogen beta chain (Homo sapiens), P02675. FP displacement of FITC-Tn7 peptide from fibrin DD(E); 0% = median of compound wells per plate. inhibition, % at 8.3 µM. 0.13% of 370,000 active. AID 720508, 2013;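 active means inhibition above the mean of compounds falling within the control limits plus 3 SD of them, cut at about 14% in these data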
Target sequence (P02675 whole entry, looked up): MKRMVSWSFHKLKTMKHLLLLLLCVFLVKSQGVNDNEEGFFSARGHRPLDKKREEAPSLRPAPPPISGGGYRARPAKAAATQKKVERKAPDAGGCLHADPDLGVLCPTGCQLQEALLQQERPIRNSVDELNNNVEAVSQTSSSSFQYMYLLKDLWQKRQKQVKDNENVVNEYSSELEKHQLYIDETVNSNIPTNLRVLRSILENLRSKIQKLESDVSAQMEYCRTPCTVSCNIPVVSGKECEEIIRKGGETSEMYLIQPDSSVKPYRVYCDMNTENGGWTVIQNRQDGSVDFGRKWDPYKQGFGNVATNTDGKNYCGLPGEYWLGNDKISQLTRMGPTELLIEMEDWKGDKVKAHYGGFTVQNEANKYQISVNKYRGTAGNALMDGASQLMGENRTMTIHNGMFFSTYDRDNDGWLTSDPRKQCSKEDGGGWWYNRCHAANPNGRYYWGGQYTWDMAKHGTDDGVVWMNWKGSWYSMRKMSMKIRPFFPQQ
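Measure: % inhibition scaled between sample-field median and high-control FP; Test system: human fibrin DD(E); Quantity: 2 µM final DD(E) protein; Doses: one dose, 8.3 µM nominal; Schedule: compound with protein 10 min, then 3 h after probe, room temperature; Detection: fluorescence polarization; Medium: Tris buffer with calcium and detergent, pH 7.8.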
DDE Tn6 FP inh = inhibitors of Tn6 peptide binding to fibrin DD(E), primary screen, biochemical, fluorescence polarization, human fibrin, Tn6 probe | 0.21% of 370,000 active | Fibrin DD(E) TRITC-Tn6 fluorescence polarization displacement | inhibition, % at 8.3 µM | Fibrinogen beta chain (Homo sapiens), P02675;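 active means inhibition above a per-campaign cutoff: mean of compounds within control limits plus 3 SD, cut at about 15% in these data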
CendR NRP1 mod = modulators of CendR peptide binding to NRP-1, primary screen, biochemical, fluorescence polarization, uHTS | Neuropilin-1 (Homo sapiens), O14786 | FAM-RPARPAR peptide binding to NRP-1 | inhibition, % at 25 µM | 0.85% of 360,000 active;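 active means inhibition or corrected inhibition above about 18%, plus a signal ratio from 0.5 to 1.5, limit read from the data, passing the limit was not always enough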
proKLK7 act conf = proKLK7 zymogen activators, confirmation, biochemical, fluorescence intensity, triplicate | activation, % at 7 µM | purified proKLK7, EDANS-DABCYL substrate fluorescence; scaled: vehicle 0, mature enzyme 100 | AID 686949, 2013 | 68% of 3,200 active | shares compounds with proKLK7 act;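 active means activation, as change over the incubation, above the mean of all tested compounds plus 3 SD, cut at about 13% in these data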
EDANS interfere = EDANS-DABCYL substrate optical interference, artefact control for kallikrein-7 zymogen activator project, biochemical, fluorescence intensity, high throughput. 80% of 3,200 active. no enzyme, 4 h; solvent 0%, active enzyme control 100%. activation, % at 7 µM. shares compounds with proKLK7 act;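 active means activation above the all-compound mean plus 3 SD, ignoring values outside control-based bounds, cut at about 4.8% in these data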;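 further: value is the 4 h activation minus the activation read at time zero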
Numbers stand for hits. Compounds with a hit are over-represented: about 2.9% of the library has one in this group of screens.

Results for COc1ccc(S(=O)(=O)NCCc2cn3nc(C)c(C)nc3n2)cc1C ?
CRFR2-BP antag: inactive; CRFBP-R2 agonist: inactive; proKLK7 act: 33; Tn7 DDE FP: inactive; DDE Tn6 FP inh: inactive; CendR NRP1 mod: inactive; proKLK7 act conf: 37; EDANS interfere: 45

How did COC(=O)[C@H](CC(C)C)N1Cc2nnn(Cc3ccccc3)c2-c2ccccc2S1(=O)=O do in these assays?
proKLK7 act: inactive; Tn7 DDE FP: inactive; DDE Tn6 FP inh: inactive

Results for CCOc1ccc2[nH]c(SCC(=O)OC)c([N+](=O)[O-])c2c1 ?
CRFR2-BP antag: inactive; CRFBP-R2 agonist: inactive; proKLK7 act: 13.3; Tn7 DDE FP: inactive; DDE Tn6 FP inh: inactive; CendR NRP1 mod: inactive; proKLK7 act conf: 18.5; EDANS interfere: 16.0

Results for O=c1cc(CN2CCc3ccccc32)c2ccc(O)cc2o1 ?
CRFR2-BP antag: inactive; CRFBP-R2 agonist: inactive; proKLK7 act: 18.8; Tn7 DDE FP: inactive; DDE Tn6 FP inh: inactive; CendR NRP1 mod: inactive; proKLK7 act conf: 40.8; EDANS interfere: 45.1

What do the screens show for `N=c1c(C(=O)NC2CCCC2)cc2c(=O)n3ccccc3nc2n1CCCN1CCOCC1`?
CRFR2-BP antag: inactive; CRFBP-R2 agonist: inactive; proKLK7 act: 26.0; Tn7 DDE FP: inactive; DDE Tn6 FP inh: inactive; CendR NRP1 mod: inactive; proKLK7 act conf: inactive; EDANS interfere: inactive

Results for Nc1nccnc1C(=O)OCC(=O)Nc1ccc2[nH]c(=O)[nH]c2c1 ?
CRFR2-BP antag: inactive; CRFBP-R2 agonist: inactive; proKLK7 act: 27; Tn7 DDE FP: inactive; DDE Tn6 FP inh: inactive; CendR NRP1 mod: inactive; proKLK7 act conf: 53; EDANS interfere: 48

How did COC(=O)[C@]1(Cc2ccccc2)NC=C(C(=O)c2ccccc2)[C@@H]1c1cccs1 do in these assays?
proKLK7 act: inactive; Tn7 DDE FP: inactive; DDE Tn6 FP inh: inactive

How did CC(C)(C)c1ccc(-c2nnc(SCC3CCCCO3)n2-c2ccc(Cl)cc2)cc1 (stereo not drawn) do in these assays?
proKLK7 act: inactive; Tn7 DDE FP: inactive; DDE Tn6 FP inh: inactive

How did CCc1cc(=O)oc2c3c(cc(OCC(=O)NCCC(=O)O)c12)OC(C)(C)CC3 do in these assays?
CRFR2-BP antag: inactive; CRFBP-R2 agonist: inactive; proKLK7 act: 33.1; Tn7 DDE FP: inactive; DDE Tn6 FP inh: inactive; CendR NRP1 mod: inactive; proKLK7 act conf: 76.2; EDANS interfere: 82.1

Results for Cn1c(=O)c2cc(NC(=S)NCc3ccccc3F)ccc2n1Cc1ccc(F)cc1 ?
proKLK7 act: inactive; Tn7 DDE FP: inactive; DDE Tn6 FP inh: inactive; CendR NRP1 mod: inactive

What do the screens show for `COc1ccc(Oc2nccc(-c3ccc(F)cc3)c2C#N)cc1`?
CRFR2-BP antag: inactive; CRFBP-R2 agonist: inactive; proKLK7 act: inactive; Tn7 DDE FP: inactive; DDE Tn6 FP inh: inactive; CendR NRP1 mod: inactive

How did Cc1ccc2nc3c(cc(C#N)c(=O)n3-c3nccs3)c(=O)n2c1 do in these assays?
CRFR2-BP antag: inactive; CRFBP-R2 agonist: inactive; proKLK7 act: 25.2; Tn7 DDE FP: inactive; DDE Tn6 FP inh: inactive; CendR NRP1 mod: inactive; proKLK7 act conf: 61.3; EDANS interfere: 73.3

What do the screens show for `COc1ccc(C2=NCCc3cc(OC)c(OC)cc32)cc1`?
CRFR2-BP antag: inactive; CRFBP-R2 agonist: inactive; proKLK7 act: 30.2; Tn7 DDE FP: inactive; DDE Tn6 FP inh: inactive; CendR NRP1 mod: inactive; proKLK7 act conf: inactive; EDANS interfere: 12.9

What do the screens show for `C=C(C)C1CC=C(C)/C(=N\NC(=O)CNc2cccc3ccccc23)C1` (stereo not drawn)?
CRFR2-BP antag: inactive; CRFBP-R2 agonist: inactive; proKLK7 act: 25; Tn7 DDE FP: inactive; DDE Tn6 FP inh: inactive; CendR NRP1 mod: inactive; proKLK7 act conf: inactive; EDANS interfere: 6.8

What do the screens show for `O=C(O)C1C2CCC(C2)C1C(=O)Nc1cccc([N+](=O)[O-])c1` (stereo not drawn)?
CRFR2-BP antag: inactive; CRFBP-R2 agonist: inactive; proKLK7 act: inactive; Tn7 DDE FP: inactive; DDE Tn6 FP inh: inactive; CendR NRP1 mod: inactive

What do the screens show for `O=c1c(O)c(-c2ccccc2)oc2ccccc12`?
CRFR2-BP antag: inactive; CRFBP-R2 agonist: inactive; proKLK7 act: inactive; Tn7 DDE FP: inactive; DDE Tn6 FP inh: inactive; CendR NRP1 mod: inactive

What do the screens show for `CCCN1C(=O)c2n[nH]c(C)c2C1c1ccc2c(c1)OCO2` (stereo not drawn)?
proKLK7 act: inactive; Tn7 DDE FP: inactive; DDE Tn6 FP inh: inactive

Results for O=C(Nc1cccc(O)c1)c1cc2nc(-c3ccccc3)cc(-c3ccccc3)n2n1 ?
CRFR2-BP antag: inactive; CRFBP-R2 agonist: inactive; proKLK7 act: 95.9; Tn7 DDE FP: inactive; DDE Tn6 FP inh: inactive; CendR NRP1 mod: inactive; proKLK7 act conf: inactive; EDANS interfere: inactive

What do the screens show for `CC1(C)Cc2c(sc(NC(=O)c3ccc(C(=O)c4ccccc4)cc3)c2C#N)C(C)(C)N1`?
CRFR2-BP antag: inactive; CRFBP-R2 agonist: inactive; proKLK7 act: 15; Tn7 DDE FP: inactive; DDE Tn6 FP inh: inactive; CendR NRP1 mod: inactive; proKLK7 act conf: inactive; EDANS interfere: 15

What do the screens show for `C#CCCCN([C@H](C(=O)OC)C(C)C)S(=O)(=O)c1ccc(F)cc1Br`?
proKLK7 act: inactive; Tn7 DDE FP: inactive; DDE Tn6 FP inh: inactive

How did COc1ccc(O)c(C(=O)CC(=O)c2cccnc2)c1 do in these assays?
CRFR2-BP antag: inactive; CRFBP-R2 agonist: inactive; proKLK7 act: 55.3; Tn7 DDE FP: inactive; DDE Tn6 FP inh: inactive; CendR NRP1 mod: inactive; proKLK7 act conf: 229.2; EDANS interfere: 235.4

Results for Cc1c(C(=O)Nc2ccccc2)cn2c(nc3ccccc32)c1C#N ?
CRFR2-BP antag: inactive; CRFBP-R2 agonist: inactive; proKLK7 act: inactive; Tn7 DDE FP: inactive; DDE Tn6 FP inh: inactive; CendR NRP1 mod: inactive

Results for CN(CCCOC(=O)c1cc2ccccc2o1)C1CN(Cc2cn(Cc3ccc([N+](=O)[O-])cc3)nn2)S(=O)(=O)C1 (stereo not drawn) ?
proKLK7 act: inactive; Tn7 DDE FP: inactive; DDE Tn6 FP inh: inactive
